Measured values from ChEMBL document CHEMBL4725490, “Decreasing HepG2 Cytotoxicity by Lowering the Lipophilicity of Benzo[d]oxazolephosphinate Ester Utrophin Modulators” (ACS Med Chem Lett, 2020).
≈ marks a conversion by molar mass, not a printed value. Calls of active or inactive are those of the source. The calls are words filed in the database; no cut-off is given here.

system: not listed separately; assay: Inhibition of firefly luciferase activity using ATP as substrate preincubated followed by substrate addition and measured after 15 mins by firefly luciferase reporter gene assay; parameters: species or system Photinus pyralis; settings: not given
How it was run: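 Biochemical counter-screen measuring direct inhibition of recombinant firefly luciferase enzyme activity, used to flag interference in the H2K reporter assay.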

Row | IC50 | Compound
1 | Not Active | CCP(=O)(OC)c1ccc2oc(-c3cncc(C(F)(F)F)c3)nc2c1 (stereo unspecified)
2 | Not Active | CCP(=O)(OC)c1ccc2nc(-c3cccc(OC(F)F)c3)oc2c1 (stereo unspecified)

same assay, conditions: read-out: IC50

Row | IC50 | Compound
3 | > 30 µM | CCP(=O)(OC)c1ccc2nc(-c3ccc4c(c3)OC(F)(F)O4)oc2c1 (stereo unspecified)
4 | 2.48 µM | CCP(=O)(OC)c1ccc2oc(-c3cccc(C(F)F)c3)nc2c1 (stereo unspecified)
5 | > 30 µM | CCP(=O)(OC)c1ccc2nc(-c3ccnc(OC(F)F)c3)oc2c1 (stereo unspecified)
6 | 0.088 µM | CCP(=O)(OC)c1ccc2oc(-c3cccc(OC)c3)nc2c1 (stereo unspecified)
7 | > 30 µM | CCP(=O)(OC)c1ccc2oc(-c3ccnc(OC(F)F)c3)nc2c1 (stereo unspecified)

The next lines start with the molecule.

Row | Compound | IC50
8 | CCP(=O)(OC)c1ccc2oc(-c3cccc(C(F)(F)F)c3)nc2c1 (stereo unspecified) | 12.1 µM
9 | CCP(=O)(OC)c1ccc2oc(-c3cccc(OC(F)F)c3)nc2c1 (stereo unspecified) | > 30 µM
10 | CCP(=O)(OC)c1ccc2oc(-c3ccccc3C(F)F)nc2c1 (stereo unspecified) | 5.73 µM
11 | CCP(=O)(OC)c1ccc2oc(-c3ccc(OC)cc3)nc2c1 (stereo unspecified) | 0.19 µM
12 | CCP(=O)(OC)c1ccc2oc(-c3ccc4c(c3)OC(F)(F)O4)nc2c1 (stereo unspecified) | 23.6 µM
13 | CCP(=O)(OC)c1ccc2oc(-c3ccc(F)cc3)nc2c1 (stereo unspecified) | 0.115 µM

system: not listed separately; assay: Lipophilicity, log D of the compound at pH 7.4; settings: buffer

Row | logD | Compound
14 | 3.09 | CCP(=O)(OC)c1ccc2oc(-c3cccc(C(F)F)c3)nc2c1 (stereo unspecified)
15 | 2.6 | CCP(=O)(OC)c1ccc2nc(-c3ccnc(OC(F)F)c3)oc2c1 (stereo unspecified)
16 | 3.19 | CCP(=O)(OC)c1ccc2oc(-c3cccc(OC)c3)nc2c1 (stereo unspecified)
17 | 3.2 | CCP(=O)(OC)c1ccc2nc(-c3cccc(OC(F)F)c3)oc2c1 (stereo unspecified)
18 | 2.2 | CCP(=O)(OC)c1ccc2oc(-c3ccnc(OC(F)F)c3)nc2c1 (stereo unspecified)

More lines, now with the values behind:

Row | Compound | logD
19 | CCP(=O)(OC)c1ccc2oc(-c3ccccc3C(F)F)nc2c1 (stereo unspecified) | 2.8
20 | CCP(=O)(OC)c1ccc2oc(-c3ccc4c(c3)OC(F)(F)O4)nc2c1 (stereo unspecified) | 2.4
21 | CCP(=O)(OC)c1ccc2oc(-c3ccc(F)cc3)nc2c1 (stereo unspecified) | 2.8
22 | CCP(=O)(OC)c1ccc2oc(-c3cncc(C(F)(F)F)c3)nc2c1 (stereo unspecified) | 2.44

system: not listed separately; assay: Kinetic aqueous solubility of the compound; settings: not given

Row | solubility kinetic | Compound
23 | 574 µM (≈ 219 µg/mL) | CCP(=O)(OC)c1ccc2nc(-c3ccc4c(c3)OC(F)(F)O4)oc2c1 (stereo unspecified)
24 | > 250 µM | CCP(=O)(OC)c1ccc2oc(-c3cccc(C(F)F)c3)nc2c1 (stereo unspecified)
25 | 834 µM (≈ 307 µg/mL) | CCP(=O)(OC)c1ccc2nc(-c3ccnc(OC(F)F)c3)oc2c1 (stereo unspecified)
26 | > 250 µM | CCP(=O)(OC)c1ccc2oc(-c3cccc(OC)c3)nc2c1 (stereo unspecified)
27 | 8.4 µM (≈ 3.09 µg/mL) | CCP(=O)(OC)c1ccc2nc(-c3cccc(OC(F)F)c3)oc2c1 (stereo unspecified)
28 | 733 µM (≈ 270 µg/mL) | CCP(=O)(OC)c1ccc2oc(-c3ccnc(OC(F)F)c3)nc2c1 (stereo unspecified)

Second part, the molecule before the results:

Row | Compound | solubility kinetic
29 | CCP(=O)(OC)c1ccc2oc(-c3ccccc3C(F)F)nc2c1 (stereo unspecified) | > 250 µM
30 | CCP(=O)(OC)c1ccc2oc(-c3ccc(OC)cc3)nc2c1 (stereo unspecified) | 265 µM (≈ 87.8 µg/mL)
31 | CCP(=O)(OC)c1ccc2oc(-c3ccc4c(c3)OC(F)(F)O4)nc2c1 (stereo unspecified) | 576 µM (≈ 220 µg/mL)
32 | CCP(=O)(OC)c1ccc2oc(-c3ccc(F)cc3)nc2c1 (stereo unspecified) | 378 µM (≈ 121 µg/mL)
33 | CCP(=O)(OC)c1ccc2oc(-c3cncc(C(F)(F)F)c3)nc2c1 (stereo unspecified) | 477 µM (≈ 177 µg/mL)

system: not listed separately; assay: Protein binding in mouse plasma; settings: not given

Row | fraction unbound | Compound | PPB
34 | 0.02 | CCP(=O)(OC)c1ccc2nc(-c3ccc4c(c3)OC(F)(F)O4)oc2c1 (stereo unspecified) | –
35 | 0.06 | CCP(=O)(OC)c1ccc2oc(-c3cccc(C(F)F)c3)nc2c1 (stereo unspecified) | –
36 | 0.07 | CCP(=O)(OC)c1ccc2nc(-c3ccnc(OC(F)F)c3)oc2c1 (stereo unspecified) | –
37 | 0.04 | CCP(=O)(OC)c1ccc2oc(-c3cccc(OC)c3)nc2c1 (stereo unspecified) | –
38 | 0.04 | CCP(=O)(OC)c1ccc2nc(-c3cccc(OC(F)F)c3)oc2c1 (stereo unspecified) | –
39 | 0.14 | CCP(=O)(OC)c1ccc2oc(-c3ccnc(OC(F)F)c3)nc2c1 (stereo unspecified) | –

The remaining lines, values behind:

Row | Compound | fraction unbound | PPB
40 | CCP(=O)(OC)c1ccc2oc(-c3ccccc3C(F)F)nc2c1 (stereo unspecified) | 0.03 | –
41 | CCP(=O)(OC)c1ccc2oc(-c3ccc4c(c3)OC(F)(F)O4)nc2c1 (stereo unspecified) | 0.02 | –
42 | CCP(=O)(OC)c1ccc2oc(-c3ccc(F)cc3)nc2c1 (stereo unspecified) | – | 95%
43 | CCP(=O)(OC)c1ccc2oc(-c3cncc(C(F)(F)F)c3)nc2c1 (stereo unspecified) | 0.25 | –

system: not listed separately; assay: Apparent permeability across apical to basolateral side in human Caco2 cells; settings: Caco-2

Row | Papp A→B | Compound
44 | 17.2 ×10⁻⁶ cm/s | CCP(=O)(OC)c1ccc2nc(-c3ccc4c(c3)OC(F)(F)O4)oc2c1 (stereo unspecified)
45 | 14.2 ×10⁻⁶ cm/s | CCP(=O)(OC)c1ccc2oc(-c3cccc(C(F)F)c3)nc2c1 (stereo unspecified)
46 | 21.8 ×10⁻⁶ cm/s | CCP(=O)(OC)c1ccc2nc(-c3ccnc(OC(F)F)c3)oc2c1 (stereo unspecified)
47 | 15.7 ×10⁻⁶ cm/s | CCP(=O)(OC)c1ccc2oc(-c3cccc(OC)c3)nc2c1 (stereo unspecified)
48 | 18.1 ×10⁻⁶ cm/s | CCP(=O)(OC)c1ccc2nc(-c3cccc(OC(F)F)c3)oc2c1 (stereo unspecified)
49 | 22.3 ×10⁻⁶ cm/s | CCP(=O)(OC)c1ccc2oc(-c3ccnc(OC(F)F)c3)nc2c1 (stereo unspecified)

Further lines, the molecule ahead of its results:

Row | Compound | Papp A→B
50 | CCP(=O)(OC)c1ccc2oc(-c3cccc(OC(F)F)c3)nc2c1 (stereo unspecified) | 13.3 ×10⁻⁶ cm/s
51 | CCP(=O)(OC)c1ccc2oc(-c3ccccc3C(F)F)nc2c1 (stereo unspecified) | 16.2 ×10⁻⁶ cm/s
52 | CCP(=O)(OC)c1ccc2oc(-c3ccc(OC)cc3)nc2c1 (stereo unspecified) | 13.3 ×10⁻⁶ cm/s
53 | CCP(=O)(OC)c1ccc2oc(-c3ccc4c(c3)OC(F)(F)O4)nc2c1 (stereo unspecified) | 12.7 ×10⁻⁶ cm/s
54 | CCP(=O)(OC)c1ccc2oc(-c3ccc(F)cc3)nc2c1 (stereo unspecified) | 18 ×10⁻⁶ cm/s

system: not listed separately; assay: Apparent permeability across basolateral to apical side in human Caco2 cells; settings: Caco-2

Row | Papp B→A | Compound
55 | 16.2 ×10⁻⁶ cm/s | CCP(=O)(OC)c1ccc2nc(-c3ccc4c(c3)OC(F)(F)O4)oc2c1 (stereo unspecified)
56 | 10.1 ×10⁻⁶ cm/s | CCP(=O)(OC)c1ccc2oc(-c3cccc(C(F)F)c3)nc2c1 (stereo unspecified)
57 | 16.9 ×10⁻⁶ cm/s | CCP(=O)(OC)c1ccc2nc(-c3ccnc(OC(F)F)c3)oc2c1 (stereo unspecified)
58 | 12.6 ×10⁻⁶ cm/s | CCP(=O)(OC)c1ccc2oc(-c3cccc(OC)c3)nc2c1 (stereo unspecified)
59 | 15.9 ×10⁻⁶ cm/s | CCP(=O)(OC)c1ccc2nc(-c3cccc(OC(F)F)c3)oc2c1 (stereo unspecified)
60 | 20.6 ×10⁻⁶ cm/s | CCP(=O)(OC)c1ccc2oc(-c3ccnc(OC(F)F)c3)nc2c1 (stereo unspecified)

Further lines, the molecule ahead of its results:

Row | Compound | Papp B→A
61 | CCP(=O)(OC)c1ccc2oc(-c3cccc(OC(F)F)c3)nc2c1 (stereo unspecified) | 9.37 ×10⁻⁶ cm/s
62 | CCP(=O)(OC)c1ccc2oc(-c3ccccc3C(F)F)nc2c1 (stereo unspecified) | 11.2 ×10⁻⁶ cm/s
63 | CCP(=O)(OC)c1ccc2oc(-c3ccc(OC)cc3)nc2c1 (stereo unspecified) | 10.7 ×10⁻⁶ cm/s
64 | CCP(=O)(OC)c1ccc2oc(-c3ccc4c(c3)OC(F)(F)O4)nc2c1 (stereo unspecified) | 11.7 ×10⁻⁶ cm/s
65 | CCP(=O)(OC)c1ccc2oc(-c3ccc(F)cc3)nc2c1 (stereo unspecified) | 15.7 ×10⁻⁶ cm/s

system: not listed separately; assay: Half life in mouse hepatocyte; settings: hepatocytes

Row | half-life | Compound
66 | 154 min | CCP(=O)(OC)c1ccc2nc(-c3ccc4c(c3)OC(F)(F)O4)oc2c1 (stereo unspecified)
67 | 20 min | CCP(=O)(OC)c1ccc2oc(-c3cccc(C(F)F)c3)nc2c1 (stereo unspecified)
68 | > 240 min | CCP(=O)(OC)c1ccc2nc(-c3ccnc(OC(F)F)c3)oc2c1 (stereo unspecified)
69 | < 3 min | CCP(=O)(OC)c1ccc2oc(-c3cccc(OC)c3)nc2c1 (stereo unspecified)
70 | 37 min | CCP(=O)(OC)c1ccc2nc(-c3cccc(OC(F)F)c3)oc2c1 (stereo unspecified)
71 | > 240 min | CCP(=O)(OC)c1ccc2oc(-c3ccnc(OC(F)F)c3)nc2c1 (stereo unspecified)

The remaining lines, values behind:

Row | Compound | half-life
72 | CCP(=O)(OC)c1ccc2oc(-c3cccc(OC(F)F)c3)nc2c1 (stereo unspecified) | 13 min
73 | CCP(=O)(OC)c1ccc2oc(-c3ccccc3C(F)F)nc2c1 (stereo unspecified) | < 3 min
74 | CCP(=O)(OC)c1ccc2oc(-c3ccc4c(c3)OC(F)(F)O4)nc2c1 (stereo unspecified) | 154 min
75 | CCP(=O)(OC)c1ccc2oc(-c3cncc(C(F)(F)F)c3)nc2c1 (stereo unspecified) | > 240 min

species on record: Mus musculus; assay: Modulation activity of utrophin in dystrophic mouse muscle cells assessed increase in utrophin protein level by western blot analysis relative to control; settings: filed as modulator
How it was run: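 LUmdx dystrophic mouse muscle cells were treated with compound, and utrophin protein was quantified by Western blot. Values are fold increase in utrophin level.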

Row | Activity | Compound
76 | Active | CCP(=O)(OC)c1ccc2oc(-c3cncc(C(F)(F)F)c3)nc2c1 (stereo unspecified)
77 | Active | CCP(=O)(OC)c1ccc2oc(-c3ccnc(OC(F)F)c3)nc2c1 (stereo unspecified)

system: HepG2; assay: Cytotoxicity against human HepG2 cells assessed as reduction in cell viability incubated for 40 hrs by cell titer glo assay; format: ADME, cell-based; settings: HepG2, 40 h

Row | Compound | IC50
78 | CCP(=O)(OC)c1ccc2nc(-c3ccc4c(c3)OC(F)(F)O4)oc2c1 (stereo unspecified) | 68.9 µM
79 | CCP(=O)(OC)c1ccc2oc(-c3ccc(OC)cc3)nc2c1 (stereo unspecified) | 200 µM
80 | CCP(=O)(OC)c1ccc2oc(-c3ccc(F)cc3)nc2c1 (stereo unspecified) | 200 µM
81 | CCP(=O)(OC)c1ccc2oc(-c3ccnc(OC(F)F)c3)nc2c1 (stereo unspecified) | 200 µM
